Results published in ChEMBL document CHEMBL1125718, “Synthesis and biological evaluation of dipeptidyl and tripeptidyl polyoxin and nikkomycin analogues as anticandidal prodrugs” (1991).
In brackets after ≈: the same amount, converted by molar mass.

What was measured:
[1] = tested on: Candida albicans; assay: Compound was tested for its lowest concentration at which growth of 124N5 strain of Candida albicans was clearly inhibited.; assay type: functional
[2] = tested on: Candida albicans; assay: Compound was tested for rate of hydrolysis (percent hydrolyzed per 10 min) by cell extract from Candida albicans H-317.; assay type: functional
Outline: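 Antibiotic (0.5 mg in H2O–DMSO 50:50) was mixed with cell extract of C. albicans H-317 (3.75 mg protein/mL) and incubated at 36 °C. Portions were withdrawn every 20 min and analysed directly by TLC and HPLC. Nle-UPOC served as control.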

[3] = biological target: Chitin synthase 1 (Candida albicans) (UniProt P23316); assay: Compound was tested for its ability to inhibit chitin synthetase using Candida albicans strain H-317.; assay type: functional
Sequence of Chitin synthase 1 (Candida albicans) (P23316 whole entry, looked up): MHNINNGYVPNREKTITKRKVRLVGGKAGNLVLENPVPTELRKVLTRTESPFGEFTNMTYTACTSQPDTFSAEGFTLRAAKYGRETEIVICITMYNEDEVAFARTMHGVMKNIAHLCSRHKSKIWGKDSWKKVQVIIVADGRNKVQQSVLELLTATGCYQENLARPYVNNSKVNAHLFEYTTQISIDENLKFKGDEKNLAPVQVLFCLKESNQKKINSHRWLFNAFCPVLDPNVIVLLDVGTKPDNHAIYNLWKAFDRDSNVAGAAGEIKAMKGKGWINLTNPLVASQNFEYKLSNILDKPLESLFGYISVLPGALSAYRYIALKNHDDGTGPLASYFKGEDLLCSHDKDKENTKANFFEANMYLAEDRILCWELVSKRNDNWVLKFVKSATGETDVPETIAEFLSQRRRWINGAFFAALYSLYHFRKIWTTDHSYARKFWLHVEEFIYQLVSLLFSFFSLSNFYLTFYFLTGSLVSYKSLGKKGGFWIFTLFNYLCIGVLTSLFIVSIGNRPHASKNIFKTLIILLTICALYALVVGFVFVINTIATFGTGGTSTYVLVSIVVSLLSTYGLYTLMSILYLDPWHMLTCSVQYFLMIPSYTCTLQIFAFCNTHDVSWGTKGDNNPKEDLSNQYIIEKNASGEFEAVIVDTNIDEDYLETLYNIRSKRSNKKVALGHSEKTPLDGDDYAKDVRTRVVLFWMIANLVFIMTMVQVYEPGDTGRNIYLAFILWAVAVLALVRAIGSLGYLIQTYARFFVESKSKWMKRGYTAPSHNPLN
Outline: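 Mixed membrane fraction from C. albicans H-317 was used as the source of total chitin synthetase. Activity was measured with and without polyoxin compounds as N-acetylglucosamine incorporation into chitin. The value is the concentration giving 50% inhibition.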

[4] = tested on: Candida albicans; assay: Compound was tested for its lowest concentration at which growth of H-317 strain of Candida albicans was clearly inhibited.; assay type: functional
[5] = tested on: Candida albicans; assay: (§1) Compound was tested for percent inhibition of transport of (Leu)2 into Candida albicans H-317.; assay type: functional; parameters: concentration or dose not given beside the values
Outline: (§2)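 Uptake of labeled dileucine was measured with analogues added at 10-fold the molar concentration of the transport substrate. Samples were taken at 0, 1, 2, 3 and 4 min, collected on prewet 0.45 µm filters and washed twice with cold water. Rate was expressed as nmol peptide per mg dry-weight cells per min.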

[6] = tested on: Candida albicans; assay: Compound was tested for percent inhibition of transport of (Met)3 into Candida albicans H-317.; parameters: concentration or dose not given beside the values
[7] = tested on: Candida albicans; assay: Compound was tested for its lowest concentration at which growth of 124 strain of Candida albicans was clearly inhibited.; assay type: functional
[8] = tested on: Candida albicans; assay: Compound was tested for percent inhibition of transport of (Met)3 into Candida albicans H-317.
[9] = tested on: Candida albicans; assay: as §1; assay type: functional; outline: as §2
[10] = tested on: Candida albicans; assay: Compound was tested for percent inhibition of transport of (Met)3 into Candida albicans H-317.; parameters: concentration or dose not given beside the values; remark: listed apart in the source

MIC [1]	ID50 [3]	MIC [4]	MIC [7]	SMILES	Hydrolysis [2]	Transport inhibition [5]	Transport inhibition [6]	Transport inhibition [8]	Transport inhibition [9]	Transport inhibition [10]
666 µg/mL (≈ 1340 µM)	0.3 µg/mL (≈ 0.606 µM)	20 µg/mL (≈ 40.4 µM)	10 µg/mL (≈ 20.2 µM)	C[C@@H]([C@H](N)C(=O)N[C@H](C(=O)O)[C@H]1O[C@@H](n2ccc(=O)[nH]c2=O)[C@H](O)[C@@H]1O)[C@H](O)c1ccc(O)cn1 [NIKKOMYCIN]	0	80%	20%			
> 1000 µg/mL		> 1000 µg/mL	> 1000 µg/mL	NC(Cc1cccc(F)c1)C(=O)O (racemic) [M-FLUOROPHENYLALANINE]						
666 µg/mL (≈ 1070 µM)	20 µg/mL (≈ 32.2 µM)	333 µg/mL (≈ 537 µM)	333 µg/mL (≈ 537 µM)	CC(C)C[C@H](N)C(=O)N[C@H](C(=O)N[C@H](C(=O)O)[C@H]1OC(n2cc(CO)c(=O)[nH]c2=O)[C@H](O)[C@@H]1O)[C@H](O)[C@@H](O)COC(N)=O (stereo partly specified)	5	0%	27%			
> 666 µg/mL	0.5 µg/mL (≈ 0.923 µM)	> 666 µg/mL	666 µg/mL (≈ 1230 µM)	CCCCCCCC(=O)NCCCC[C@H](N)C(=O)N[C@H](C(=O)O)[C@H]1O[C@@H](n2ccc(=O)[nH]c2=O)[C@H](O)[C@@H]1O	0			10%	50%	
> 666 µg/mL	80 µg/mL (≈ 101 µM)	> 666 µg/mL	> 666 µg/mL	CCCCCCCC(=O)NCCCC[C@H](NC(=O)[C@@H](N)CCCCNC(=O)CCCCCCC)C(=O)N[C@H](C(=O)O)[C@H]1OC(n2ccc(=O)[nH]c2=O)[C@H](O)[C@@H]1O (stereo partly specified)	0	60%				56%
333 µg/mL (≈ 547 µM)	30 µg/mL (≈ 49.3 µM)	166 µg/mL (≈ 273 µM)	83 µg/mL (≈ 136 µM)	CC(C)C[C@H](N)C(=O)N[C@H](C(=O)N[C@H](C(=O)O)[C@H]1OC(n2cc(C=O)nc2O)[C@H](O)[C@@H]1O)[C@H](C)[C@H](O)c1ccc(O)cn1 (stereo partly specified)	33	0%				22%
166 µg/mL (≈ 327 µM)	0.8 µg/mL (≈ 1.58 µM)	40 µg/mL (≈ 78.8 µM)	20 µg/mL (≈ 39.4 µM)	NC(=O)OC[C@H](O)[C@@H](O)[C@H](N)C(=O)N[C@H](C(=O)O)[C@H]1O[C@@H](n2cc(CO)c(=O)[nH]c2=O)[C@H](O)[C@@H]1O [POLYOXIN B]		0%	0%			
333 µg/mL (≈ 672 µM)	0.1 µg/mL (≈ 0.202 µM)	5 µg/mL (≈ 10.1 µM)	2.5 µg/mL (≈ 5.05 µM)	C[C@@H]([C@H](N)C(=O)N[C@H](C(=O)O)[C@H]1O[C@@H](n2cc(C=O)nc2O)[C@H](O)[C@@H]1O)[C@H](O)c1ccc(O)cn1	0	90%				30%
> 666 µg/mL	100 µg/mL (≈ 164 µM)	> 666 µg/mL	666 µg/mL (≈ 1090 µM)	CC(C)C[C@H](N)C(=O)N[C@H](C(=O)N[C@H](C(=O)O)[C@H]1OC(n2ccc(=O)[nH]c2=O)[C@H](O)[C@@H]1O)[C@H](C)[C@H](O)c1ccc(O)cn1 (stereo partly specified)	33	0%	28%			
1000 µg/mL (≈ 2060 µM)	100 µg/mL (≈ 206 µM)	250 µg/mL (≈ 515 µM)	500 µg/mL (≈ 1030 µM)	COC(=O)/C=C/C(=O)NC[C@H](N)C(=O)N[C@H](C(=O)O)[C@H]1O[C@@H](n2ccc(=O)[nH]c2=O)[C@H](O)[C@@H]1O	0	7%				0%
> 666 µg/mL	50 µg/mL (≈ 76.4 µM)	> 666 µg/mL	> 666 µg/mL	CCCCCCCC(=O)NCCCC[C@H](NC(=O)[C@@H](N)CC(C)C)C(=O)N[C@H](C(=O)O)[C@H]1OC(n2ccc(=O)[nH]c2=O)[C@H](O)[C@@H]1O (stereo partly specified)	0	0%				32%
> 1000 µg/mL	2 µg/mL (≈ 4.42 µM)	> 1000 µg/mL	> 1000 µg/mL	N[C@@H](Cc1cccc(F)c1)C(=O)N[C@H](C(=O)O)[C@H]1O[C@@H](n2ccc(=O)[nH]c2=O)[C@H](O)[C@@H]1O	33	6%	0%			
> 1000 µg/mL	100 µg/mL (≈ 240 µM)	> 1000 µg/mL	> 1000 µg/mL	NCCOC[C@H](N)C(=O)N[C@H](C(=O)O)[C@H]1O[C@@H](n2ccc(=O)[nH]c2=O)[C@H](O)[C@@H]1O	0	58%	0%			
